NR2E3 ag-1 – human photoreceptor-specific nuclear receptor agonism; hit rate 0.35% among 360,000; AID 602229; inhibition of corepressor binding, % at 3.98 µM; Q9Y5X4; CHO-S Gal4-NCOR/VP16-NR2E3 two-hybrid, luciferase;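 active = inhibition above the mean of all tested compounds plus 3 SD, cut at about 70% in these data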;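 note: 0% = DMSO with NR2E3 transfected cells and 100% = cells lacking NR2E3 construct; higher means lower luciferase signal from less NR2E3 corepressor binding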
Target sequence (Q9Y5X4 whole entry, looked up, the tested form may be a part): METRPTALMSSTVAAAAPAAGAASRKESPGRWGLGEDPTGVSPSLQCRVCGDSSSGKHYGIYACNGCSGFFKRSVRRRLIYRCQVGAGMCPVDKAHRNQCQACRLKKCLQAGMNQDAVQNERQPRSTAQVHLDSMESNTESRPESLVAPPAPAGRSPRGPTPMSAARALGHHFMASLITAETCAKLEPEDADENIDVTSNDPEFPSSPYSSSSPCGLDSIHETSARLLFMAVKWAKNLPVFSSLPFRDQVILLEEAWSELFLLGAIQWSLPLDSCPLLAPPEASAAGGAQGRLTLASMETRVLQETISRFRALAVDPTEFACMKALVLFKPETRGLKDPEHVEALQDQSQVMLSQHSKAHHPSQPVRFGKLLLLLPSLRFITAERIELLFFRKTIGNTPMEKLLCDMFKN
HIF act – HIF pathway transcriptional activation; hit rate 0.32% among 300,000; activation, % at 7.5 µM (by protocol); U2OS HRE-luciferase reporter, luminescence; normalized: DMSO 0%, desferrioxamine 100%;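 active = mean activation of at least 10% of the iron chelator positive control signal, with at least half of replicates also reaching 10%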
NR2E3 ag-2 – agonists of human nuclear receptor NR2E3. Q9Y5X4. GST-NR2E3/biotin-RetCOR TR-FRET, 1536-well. inhibition of corepressor binding, % at 4.78 µM. hit rate 0.12% among 320,000. AID 2300;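 active = percent inhibition above the cutoff of mean plus 3 SD of all tested compounds, set per screening campaign, cut at about 20% in these data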;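 note: 0% = DMSO wells and 100% = biotin wells as full block of FRET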
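Test system: GST-NR2E3 and biotin-RetCOR proteins | Quantity: 1.35 nM GST-tagged NR2E3 final | Medium: Tris pH 7.5 | Also added: 7 nM biotin-RetCOR | Dosing: Compound at 4.8 µM, single dose | Timing: 5 h at 4 °C | Detection: Time-resolved FRET | Read-out basis: Percent inhibition | Benchmarks: Biotin wells as high control, 0.6% DMSO wells as low control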
TROY signal inh – blocks TROY-dependent signaling in reporter cells; Q293 LMP1-TROYcd NF-kB luciferase reporter, 4 h; inhibition, % at 10 µM; hit rate 0.98% among 360,000; AID 1347056;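 active = compounds whose plate-normalised and pattern-corrected inhibition of the luciferase reporter signal at the single screening dose is 50% or more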
EBV LMP1 NFkB – Epstein-Barr LMP1 NF-kappaB reporter inhibition; AID 504558; inhibition, % at 12.5 µM; hit rate 0.69% among 350,000; LMP1-induced NF-kappaB luciferase reporter cells, luminescence; in the data active = inhibition above about 41%;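 note: 0% = neutral control wells and 100% = reference inhibitor control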
Numbers without * were called inactive; u = inconclusive; x = no result shown. Rows were chosen to be rich in hits. Some 2% of all compounds tested hit in one or more screens of this group.

SMILES | NR2E3 ag-1 | HIF act | NR2E3 ag-2 | TROY signal inh | EBV LMP1 NFkB
O=C(Cc1ccccc1)Nc1nc2ccccc2[nH]1 | -27.4 | 0.7 | -2.4 | 64.0* | -4.7
O=C(NC(=S)Nc1cccc(Cl)c1N1CCCCC1)c1ccc2c(c1)OCCO2 | -0.6 | 0.8 | 0.4 | 70.2* | -8.5
CCc1ccc(/C=C2/SC(=S)N(CCCC(=O)Nc3cccc(C(=O)O)c3)C2=O)cc1 | -30.2 | x | x | -7.8 | -0.7
CC1(C)CCC(=O)N(c2ccc(OC(F)(F)F)cc2)C1=O | -4.9 | -29.0 | 3.7 | -17.1 | -4.9
Oc1ccc(CN2CCC(Cc3ccccc3)CC2)c2cccnc12 | x | 17.9* | x | x | x
CC(=O)Nc1nc(-c2ccc3c(c2)CCN3C(=O)C2CC2)c(C)s1 | -18.6 | 1.5 | 3.2 | -23.1 | 81.7*
O=C(O)c1cccc(NC(=O)c2cn(-c3ccccc3)nc2-c2ccc(F)cc2)c1 | -16.3 | -0.5 | -0.5 | -31.0 | 81.8*
Cc1ccc(C(=O)COC(=O)c2cccc(NC(=O)c3ccc([N+](=O)[O-])cc3[N+](=O)[O-])c2)cc1 | -6.6 | 1.9 | 2.6 | 58.8* | -13.1
CCN(C(=O)CSc1nc2cc(S(=O)(=O)N(CC)CC)ccc2o1)C1CCS(=O)(=O)C1 (configuration not stated) | -3.5 | 0.1 | 1.2 | 15.4 | -0.7
CCc1nc(SCC(=O)c2ccc3c(c2)OCCO3)c2ccccc2n1 | -55.9 | 6.3 | 0.0 | -4.4 | 40.5*
CC(=O)c1c(C)[nH]c(C(=O)NCC2CCCCC2)c1C | -36.6 | 1.0 | -0.1 | -51.6 | -8.0
O=c1ccn([C@@H]2O[C@H](CNCc3ccc(-n4cccn4)cc3)[C@@H](O)[C@H]2O)c(=O)[nH]1 | -6.6 | x | x | 4.4 | 9.7
CCc1nc2ccccc2c(C(=O)OCC(=O)Nc2cccc(S(=O)(=O)NC3=NCCCCC3)c2)c1C | -20.4 | 0.9 | 1.5 | 59.9* | 30.4
CCOC(=O)C1=CN(Cc2cccc(F)c2)S(=O)(=O)N(CC)C1c1ccc(F)c(Cl)c1 (configuration not stated) | 8.7 | x | x | -0.6 | -16.2
Cc1ccc(SCc2cc(=O)[nH]c(SCC(=O)Nc3cc(Cl)ccc3Cl)n2)cc1 | -21.2 | 0.0 | 1.1 | 59.0* | 13.3
O=C(O)c1ccc(N/N=C/c2ccc(OC(=O)c3ccccc3Cl)cc2)cc1 | -58.1 | -1.5 | 2.2 | 54.7* | 25.0
COc1ccc(/C=N/Nc2ccc(C(=O)O)cc2)cc1Br | -96.6 | -1.5 | -0.4 | 65.8* | 35.7
CC(=O)Nc1cccc(-c2csc(C(O)c3ccc(F)cc3)n2)c1 (configuration not stated) | -34.6 | x | x | -39.8 | x
CCN(CC)c1ccc2nc3ccccc3[n+](CC)c2c1 | -20.7 | -2.3 | -123.9 | 25.1 | 1.3
Cc1cc(C)c2nc(NNC(=O)c3ccc(S(=O)(=O)N4CCc5ccccc5C4)cc3)sc2c1 | -46.0 | 21.7* | -0.2 | -17.5 | u
O=C(N/N=C/c1cc2cc3c(cc2nc1Cl)OCO3)c1ccncc1 | 4.6 | 345.2* | -0.9 | -19.2 | -2.9
COc1ccc(C2(C#N)CCC(=O)N2c2ccccc2)cc1 (configuration not stated) | 19.1 | 0.1 | -1.9 | 51.7* | 4.7
Cc1cc(OC(=O)Nc2ccccc2)ccc1Cl | -25.6 | x | x | -25.1 | -2.5
O=C(CCn1cccn1)Nc1ccc2c(c1)OCCO2 | 9.2 | -1.6 | 1.1 | 61.5* | 5.8
CC1=NNC(=O)/C1=C\c1cn(-c2ccccc2)nc1-c1ccccc1 | -3.5 | -7.5 | 3.7 | 89.7* | -55.7
SMILES | NR2E3 ag-1 | HIF act | NR2E3 ag-2 | TROY signal inh | EBV LMP1 NFkB
NC1=NC(=O)NC1(c1ccccc1)c1ccccc1 | -12.1 | x | x | 1.8 | 48.3*
CC(Oc1cccc(Br)c1)C(=O)N1CCCN(C)CC1 (configuration not stated) | 15.9 | -0.3 | 0.6 | -13.6 | -0.1
COc1cccc(C(=O)OCn2nnc3ccccc3c2=O)c1OC | -12.1 | 0.0 | 1.0 | -24.0 | 53.5*
O=C(NNc1nc2ccccc2s1)c1ccccc1F | 5.0 | 0.5 | 1.9 | 68.6* | -8.3
Cc1ccc2ncccc2c1 | -18.7 | x | -0.8 | -7.3 | -8.1
COc1ccc(NC(=O)c2ccccc2)cc1NS(=O)(=O)c1ccc(F)cc1 | -22.4 | -0.2 | 3.0 | 2.8 | 1.9
Cc1c(C(=O)Nc2nc(-c3ccccn3)cs2)oc2ccccc12 | 33.6 | x | 0.4 | -24.5 | 40.7*
O=S(=O)(Nc1c(O)ccc2ccccc12)c1ccc(F)cc1 | -29.9 | 1.8 | -1.9 | 53.8* | -0.8
COc1ccc(C(=O)O/N=C(\C)c2ccccc2)cc1 | -15.6 | 1.0 | 3.7 | 68.8* | -11.7
O=C(CSC1CC(=O)N(CC(c2ccccc2)c2ccccc2)C1=O)Nc1ccc(Cl)cc1 (configuration not stated) | -26.6 | 0.5 | -1.7 | 51.2* | -3.1
Cc1cc(NC(=O)c2cccc(COc3ccc(Br)cc3)c2)no1 | -186.8 | -0.3 | -2.9 | -59.4 | 43.5*
COc1ccc(N2CCN(c3nccs3)CC2)cc1 | -46.7 | 2.1 | -1.6 | -61.0 | -14.3
COC(=O)c1ccccc1NC(=O)Nc1ccc(Br)cn1 | -30.4 | 0.9 | 0.0 | -6.1 | -2.8
CCOc1ccc(CNC(=O)CCC(=O)N2Cc3ccccc3Oc3ncccc32)cc1 | -6.2 | -0.1 | -2.3 | -0.4 | 0.4
CC(=O)Nc1cc(-c2ccccc2N(C)C)cn2c(-c3cccc(C(F)(F)F)c3)cnc12 | -10.8 | x | x | -18.7 | x
CCCCn1nc(C(=O)Nc2nc3c(s2)CCCC3)c2ccccc2c1=O | -22.1 | -0.1 | 0.1 | 3.2 | -0.1
CC(=O)Nc1ccc(N2C(=O)c3cccc4c(O)ccc(c34)C2=O)cc1 | -32.9 | -4.3 | -5.3 | -7.6 | 17.1
O=S(=O)(Nc1c(F)cccc1F)c1ccc(Cl)nc1 | -10.4 | 0.3 | 1.9 | 85.6* | 6.4
O=C(Cn1c(Cc2ccccc2)nc2ccccc21)NCc1ccc2c(c1)OCO2 | -18.7 | 137.1* | -3.1 | -9.0 | 3.0
CN(Cc1cccs1)C(=O)c1cccc(S(=O)(=O)N2CCCCCC2)c1 | -12.3 | x | 2.2 | -10.8 | -1.1
COc1ccc(-n2cc(C(=O)c3ccccc3O)cn2)cc1 | -74.1 | -0.9 | 4.9 | 48.5 | 49.9*
CNc1cc(C(=O)Nc2cccc(OCc3ccccc3)c2)ncn1 | -66.8 | x | x | -48.6 | x

Source: PubChem BioAssay (several laboratories)
